# The source made the active and inactive calls. The calls are words filed in the database; no cut-off is given here.
# What was measured:
# Mus musculus [1] = species on record: Mus musculus; assay: Antiprion activity against mouse prion protein RML infected mouse ScN2a cells assessed as proteinase K-resistant PrPSc level at 0.1 uM incubated for 5 days followed by proteinase K digestion by Western blot method relative to control
# Procedure, shortened: (§1)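 RML-infected ScN2a cells were treated with 0.1, 1 and 10 μM for 5 days, with DMSO ≤0.1% final. Lysates (500 μg protein) were digested with 10 μg PK for 1 h at 37 °C, stopped with 2 mM PMSF and ultracentrifuged. Pellets were run on SDS-PAGE and immunoblotted with anti-PrP Fab W226, with ECL detection. Densitometry gave PK-resistant PrPSc over total PrP, with untreated set to 100%. Three independent experiments.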
# [2] = Cytotoxicity against mouse ScN2a cells assessed as cell viability at 10 uM after 5 days by MTT assay relative to control; assay type: cell-based; conditions: read-out: Activity
# Procedure, shortened: (§2)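 ScN2a cells were seeded in MEM at 2.5×10^4 cells/mL and allowed to settle for 2 h. Compounds (DMSO stock, diluted in EtOH then medium) were added at 0.1, 1 and 10 μM for 5 days at 37 °C under 5% CO2. MTT (5 mg/mL) was applied for 3 h and solubilized with DMSO/2-propanol. Plates were read at 570/690 nm. Viability is given as % of untreated control, mean ± SD of three independent experiments.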
# [3] = Cytotoxicity against mouse ScN2a cells assessed as cell viability at 0.1 uM after 5 days by MTT assay relative to control; assay type: cell-based; conditions: read-out: Activity; procedure, shortened: as §2
# Mus musculus [4] = species on record: Mus musculus; assay: Antiprion activity against mouse prion protein RML infected mouse ScN2a cells assessed as proteinase K-resistant PrPSc level at 10 uM incubated for 5 days followed by proteinase K digestion by Western blot method relative to control; procedure, shortened: as §1
# [5] = Cytotoxicity against mouse ScN2a cells assessed as cell viability at 1 uM after 5 days by MTT assay relative to control; assay type: cell-based; conditions: read-out: Activity; procedure, shortened: as §2
# Mus musculus [6] = species on record: Mus musculus; assay: Antiprion activity against mouse prion protein RML infected mouse ScN2a cells assessed as proteinase K-resistant PrPSc level at 1 uM incubated for 5 days followed by proteinase K digestion by Western blot method relative to control; procedure, shortened: as §1
# N2a = assay: Effect on cellular prion protein level in mouse N2A cells up to 10 uM incubated for 5 days by Western blot method; assay type: functional, cell-based
# Procedure, shortened: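 Non-infected N2a cells were treated at 0.1, 1 and 10 μM for 5 days. Lysates (50 µg protein, no PK digestion) were immunoblotted with anti-PrP Fab W226. PrPC was normalized to actin, with untreated controls set to 100%. Done in triplicate.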
# [7] = Cytotoxicity against mouse ScN2a cells assessed as growth inhibition at 1 uM after 5 days by MTT assay relative to control; assay type: cell-based; conditions: read-out: GI; procedure, shortened: as §2
# [8] = Antiprion activity against mouse prion protein RML infected mouse ScN2a cells assessed as reduction in proteinase K-resistant PrPSc level incubated for 5 days followed by proteinase K digestion by Western blot method; conditions: 120 h; procedure, shortened: as §1
Compound,"viability at 120 h, 1 µM [5] [%]",EC50 ([8]; read-out: EC50) [µM],EC50 ([8]; read-out: pEC50 (converted)) [µM],further results
C1=CC2C(=NC(N/N=C/c3ccnc4ccccc34)=C3CC=CN32)N=C1 (stereo not drawn),98.6,–,–,"Activity (Mus musculus [1]): 128%; viability at 120 h, 10 µM [2]: 75.6%; viability at 120 h, 0.1 µM [3]: 104%; Activity (Mus musculus [4]): 83%; Activity (Mus musculus [6]): 144%; Activity (N2a): inactive"
C1=CC2=NC(N/N=C/c3ccnc4ccccc34)=C3CC=CN3C2C=C1 (stereo not drawn),88.3,–,–,"Activity (Mus musculus [1]): 90%; viability at 120 h, 10 µM [2]: 87%; viability at 120 h, 0.1 µM [3]: 92.3%; Activity (Mus musculus [4]): 27%; Activity (Mus musculus [6]): 78%; Activity (N2a): inactive"
c1ccc2c(NCCCCCCCCNc3c4c(nc5ccccc35)CCCC4)c3c(nc2c1)CCCC3,0.7,–,–,"inhibition at 120 h, 1 µM [7]: > 20%"
CN(CCCCNc1c2c(nc3ccccc13)CCCC2)CCCNc1c2c(nc3ccccc13)CCCC2,76.9,–,–,"inhibition at 120 h, 1 µM [7]: > 20%"
C(=C\c1cccs1)/NNc1nc2ccccc2n2cccc12,81.9,–,–,"Activity (Mus musculus [1]): 88%; viability at 120 h, 10 µM [2]: 80.7%; viability at 120 h, 0.1 µM [3]: 78.9%; Activity (Mus musculus [4]): 72%; Activity (Mus musculus [6]): 79%; Activity (N2a): inactive"
C1=CC2=NC(N/N=C/c3ccnc4ccccc34)=C3NC=CN3C2C=C1 (stereo not drawn),98.5,–,–,"Activity (Mus musculus [1]): 178%; viability at 120 h, 10 µM [2]: 83.2%; viability at 120 h, 0.1 µM [3]: 94.4%; Activity (Mus musculus [4]): 30%; Activity (Mus musculus [6]): 131%; Activity (N2a): inactive"
CC1=CC2=NC(N/N=C/c3ccnc4ccccc34)=C3CC=CN3C2C=C1C (stereo not drawn),98.6,–,–,"Activity (Mus musculus [1]): 137%; viability at 120 h, 10 µM [2]: 86.5%; viability at 120 h, 0.1 µM [3]: 96.7%; Activity (Mus musculus [4]): 29%; Activity (Mus musculus [6]): 100%; Activity (N2a): inactive"
c1ccc2oc(-c3csc(Nc4ccc(-c5cnco5)cc4)n3)cc2c1,–,0.228,0.229,–
COc1ccnc(Nc2nc(-c3cc(-c4ccccc4)no3)cs2)c1,–,0.25,0.251,–
c1ccc(-c2cc(-c3csc(Nc4ccc5ccccc5n4)n3)on2)cc1,–,0.8,0.794,–
COC(=O)C1=CC2=NC(N/N=C/c3ccc4ccccc4n3)=C3CC=CN3C2C=C1 (stereo not drawn),88.2,–,–,"inhibition at 120 h, 1 µM [7]: > 20%; viability at 120 h, 10 µM [2]: 45.4%; viability at 120 h, 0.1 µM [3]: 92.6%"
Cc1ccnc(Nc2nc(-c3cc(-c4ccccc4)no3)cs2)c1,–,1.27,1.26,–
Cc1cccc(Nc2nc(-c3ccc(-c4cccnc4)cc3)cs2)n1,–,0.068,0.0692,–
C1=CC2=NC(N/N=C/c3ccc4ccccc4n3)=C3CC=CN3C2C=C1 (stereo not drawn),94.8,–,–,"Activity (Mus musculus [1]): 54%; viability at 120 h, 10 µM [2]: 90.9%; viability at 120 h, 0.1 µM [3]: 87.6%; Activity (Mus musculus [4]): 34%; Activity (Mus musculus [6]): 47%; Activity (N2a): inactive"
Cc1cccc(Nc2nc(-c3ccc(N4CCOCC4)cc3)cs2)n1,–,0.051,0.0513,–
COc1ccc(-c2csc(N(C)c3ccc4ccccc4n3)n2)cc1OC,–,0.14,0.141,–
FC1=CC2=NC(N/N=C/c3ccnc4ccccc34)=C3NC=CN3C2C=C1 (stereo not drawn),92.6,–,–,"Activity (Mus musculus [1]): 76%; viability at 120 h, 10 µM [2]: 72.9%; viability at 120 h, 0.1 µM [3]: 87.7%; Activity (Mus musculus [4]): 31%; Activity (Mus musculus [6]): 34%; Activity (N2a): inactive"
Cc1cccc(Nc2nc(-c3ccc(-c4ccc[n+]([O-])c4)cc3)cs2)n1,–,0.203,0.204,–
c1cc(-c2csc(Nc3ccc(-c4cnco4)cc3)n2)ccn1,–,0.124,0.123,–
COc1ccc(-c2csc(Nc3ncccc3C)n2)cc1OC,–,7.29,7.24,–
COc1ccc(-c2csc(Nc3ccc4ccccc4n3)n2)cc1OC,–,0.43,0.427,–
COc1ccc(-c2csc(Nc3ccc(C)cn3)n2)cc1OC,–,0.79,0.794,–

Compound,"viability at 120 h, 1 µM [5] [%]",EC50 ([8]; read-out: EC50) [µM],EC50 ([8]; read-out: pEC50 (converted)) [µM],further results
NS(=O)(=O)c1ccc(Nc2nc(-c3ccc(O)c(O)c3)cs2)cc1,–,13.5,13.5,–
C(=C\c1ccco1)/NNc1nc2ccccc2n2cccc12,88.5,–,–,"Activity (Mus musculus [1]): 105%; viability at 120 h, 10 µM [2]: 71.4%; viability at 120 h, 0.1 µM [3]: 96.8%; Activity (Mus musculus [4]): 35%; Activity (Mus musculus [6]): 86%; Activity (N2a): inactive"
COc1ccc(-c2csc(Nc3cc(C)ccn3)n2)cc1OC,–,1,1,–
Cc1cccc(Nc2nc(-c3cc(-c4ccccc4)no3)cs2)n1,–,0.82,0.813,–
CC(=O)Nc1nc(-c2ccc(-c3ccccc3)cc2)cs1,–,0.119,0.12,–
Cc1cccc(Nc2nc(-c3ccc(-c4ccc(OC(C)C)nc4)cc3)cs2)n1,–,5.86,5.89,–
COc1ccc2c(C)cc(N/N=C/c3ccnc4ccccc34)nc2c1,84.8,–,–,"Activity (Mus musculus [1]): 88%; viability at 120 h, 10 µM [2]: 83.8%; viability at 120 h, 0.1 µM [3]: 93.9%; Activity (Mus musculus [4]): 13%; Activity (Mus musculus [6]): 77%; Activity (N2a): inactive"
COc1ccc(NC(=O)c2csc(Nc3ccc(C)cn3)n2)cc1OC,–,2.44,2.45,–
COC(=O)C1=CC2=NC(N/N=C/c3ccnc4ccccc34)=C3CC=CN3C2C=C1 (stereo not drawn),89.3,–,–,"Activity (Mus musculus [1]): 104%; viability at 120 h, 10 µM [2]: 67.1%; viability at 120 h, 0.1 µM [3]: 72.6%; Activity (Mus musculus [4]): 30%; Activity (Mus musculus [6]): 131%; Activity (N2a): inactive"
COc1ccc(-c2csc(Nc3ccc4ccccc4n3)n2)cc1,–,0.34,0.339,–
COCCOc1ccc(-c2ccc(-c3csc(NC(=O)C4CC4)n3)cc2)cn1,–,0.118,0.117,–
c1ccc(-c2cc(-c3csc(Nc4ccc(-c5cnco5)cc4)n3)on2)cc1,–,0.057,0.0575,–
Cc1cc(-c2ccc(-c3csc(Nc4cccc(C)n4)n3)cc2)ccn1,–,0.4,0.398,–
CC(=O)Nc1ccc(-c2csc(Nc3ccccn3)n2)cc1,–,8.5,8.51,–
Cc1cccc(Nc2nc(-c3ccncc3)cs2)n1,–,1,1,–
c1ccc(-c2ccc(-c3csc(Nc4ccc5ccccc5n4)n3)s2)nc1,–,2.01,2,–
CN1CCN(c2ccc(-c3ccc(-c4csc(NC(=O)C5CC5)n4)cc3)cn2)CC1,–,0.07,0.0708,–
CN1CCN(c2cccc(Nc3nc(-c4ccc(-c5ccccc5)cc4)cs3)n2)CC1,–,1.18,1.17,–
COCC(=O)Nc1nc(-c2ccc(-c3ccccc3)cc2)cs1,–,1.59,1.58,–
COc1ccc(-c2csc(Nc3ncccn3)n2)cc1OC,–,3.94,3.98,–
Cc1cccc(Nc2nc(-c3ccc(-c4c(C)noc4C)cc3)cs2)n1,–,2.13,2.14,–

# Reference: ChEMBL document CHEMBL3994584, “Identification of novel fluorescent probes preventing PrPSc replication in prion diseases” (Eur J Med Chem, 2017)
